According to ChEMBL document CHEMBL4052682, “Exploitation of Conformational Dynamics in Imparting Selective Inhibition for Related Matrix Metalloproteinases” (ACS Med Chem Lett, 2017):
Calls of active or inactive are those of the source. No cut-off for these calls is given here.

Key:
[1] = molecular target: Matrix metalloproteinase-9 (Homo sapiens) (UniProt P14780); experiment: Inhibition of human recombinant MMP-9 catalytic domain (107 to 449 residues) expressed in Escherichia coli using fluorogenic MOCAc-Pro-Leu-Gly-Leu-A2pr(Dnp)-Ala-Arg-NH2 as substrate at 10 uM by fluorescence spectrophotometric analysis
Matrix metalloproteinase-9 (Homo sapiens), sequence (P14780 whole entry, the tested form may be a part): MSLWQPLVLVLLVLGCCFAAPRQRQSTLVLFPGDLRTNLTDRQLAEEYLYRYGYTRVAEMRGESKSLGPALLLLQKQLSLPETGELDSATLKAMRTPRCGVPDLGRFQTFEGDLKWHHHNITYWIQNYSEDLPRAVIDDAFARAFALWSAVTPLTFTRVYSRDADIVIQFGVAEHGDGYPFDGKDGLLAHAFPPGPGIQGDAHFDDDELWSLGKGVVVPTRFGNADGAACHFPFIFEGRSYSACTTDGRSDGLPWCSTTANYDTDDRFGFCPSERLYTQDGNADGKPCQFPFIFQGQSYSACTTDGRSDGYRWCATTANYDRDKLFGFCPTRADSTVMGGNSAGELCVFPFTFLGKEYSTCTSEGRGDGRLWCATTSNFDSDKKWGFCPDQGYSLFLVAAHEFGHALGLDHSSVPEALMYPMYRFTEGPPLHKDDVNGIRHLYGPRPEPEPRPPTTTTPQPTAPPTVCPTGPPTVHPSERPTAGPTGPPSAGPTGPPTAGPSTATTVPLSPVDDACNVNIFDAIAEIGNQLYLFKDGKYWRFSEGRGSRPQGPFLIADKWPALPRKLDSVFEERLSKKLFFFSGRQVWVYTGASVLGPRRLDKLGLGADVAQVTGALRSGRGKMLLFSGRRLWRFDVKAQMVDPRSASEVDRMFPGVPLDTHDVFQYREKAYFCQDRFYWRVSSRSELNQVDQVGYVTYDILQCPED
Procedure, shortened: (§1)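 Single-concentration screen: compounds were incubated at 10 μM with each MMP and its substrate, and percent inhibition was measured.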

[2] = molecular target: T1, Matrilysin (Homo sapiens) (UniProt P09237); experiment: Inhibition of human recombinant active MMP-7 expressed in Escherichia coli using fluorogenic MOCAc-Pro-Leu-Gly-Leu-A2pr(Dnp)-Ala-Arg-NH2 as substrate at 10 uM by fluorescence spectrophotometric analysis; procedure, shortened: as §1
T1 sequence (whole entry): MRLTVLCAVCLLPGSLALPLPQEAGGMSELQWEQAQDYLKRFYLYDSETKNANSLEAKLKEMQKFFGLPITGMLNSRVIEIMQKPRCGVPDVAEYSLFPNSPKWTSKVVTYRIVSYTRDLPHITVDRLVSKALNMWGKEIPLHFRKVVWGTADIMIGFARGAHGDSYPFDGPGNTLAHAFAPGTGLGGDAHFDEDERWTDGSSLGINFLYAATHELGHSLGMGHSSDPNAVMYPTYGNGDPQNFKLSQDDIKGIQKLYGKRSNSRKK

[3] = molecular target: MMP-8 (neutrophil collagenase) (Homo sapiens, UniProt P22894); experiment: (§2) Inhibition of human recombinant MMP-8 catalytic domain (99 to 269 residues) expressed in Escherichia coli using fluorogenic Mca-KPLGL-Dpa-AR-NH2 as substrate at 10 uM by fluorescence spectrophotometric analysis relative to control; settings: probe Mca-KPLGL-Dpa-AR-NH2 (fluorogenic)
MMP-8 (neutrophil collagenase), sequence (P22894 whole entry, the tested form may be a part): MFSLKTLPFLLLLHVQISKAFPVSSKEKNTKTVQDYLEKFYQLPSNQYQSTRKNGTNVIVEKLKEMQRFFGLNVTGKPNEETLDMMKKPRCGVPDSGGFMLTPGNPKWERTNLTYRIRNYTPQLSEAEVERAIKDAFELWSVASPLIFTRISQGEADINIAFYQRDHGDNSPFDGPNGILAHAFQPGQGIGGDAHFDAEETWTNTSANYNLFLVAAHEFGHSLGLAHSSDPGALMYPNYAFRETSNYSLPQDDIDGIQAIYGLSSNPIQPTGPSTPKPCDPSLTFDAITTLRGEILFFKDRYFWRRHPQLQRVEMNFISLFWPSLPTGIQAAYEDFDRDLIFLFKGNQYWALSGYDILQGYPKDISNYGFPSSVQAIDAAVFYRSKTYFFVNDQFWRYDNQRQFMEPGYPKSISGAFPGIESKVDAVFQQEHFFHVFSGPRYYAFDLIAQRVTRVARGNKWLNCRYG

Collagenase 3 [4] = molecular target: T2, Collagenase 3 (Homo sapiens, UniProt P45452); experiment: Inhibition of human recombinant MMP-13 catalytic domain (104 to 274 residues) expressed in Escherichia coli using fluorogenic Mca-KPLGL-Dpa-AR-NH2 as substrate at 10 uM by fluorescence spectrophotometric analysis relative to control; procedure, shortened: as §1
[5] = molecular target: Stromelysin-1 (Homo sapiens) (UniProt P08254); experiment: Inhibition of human recombinant MMP-3 catalytic domain expressed in Escherichia coli using fluorogenic MOCAc-Arg-Pro-Lys-Pro-Val-Glu-Nva-Trp-Arg-Lys(Dnp)-NH2 as substrate at 10 uM by fluorescence spectrophotometric analysis; procedure, shortened: as §1
Stromelysin-1 (Homo sapiens), sequence (P08254 100-477 limits assumed): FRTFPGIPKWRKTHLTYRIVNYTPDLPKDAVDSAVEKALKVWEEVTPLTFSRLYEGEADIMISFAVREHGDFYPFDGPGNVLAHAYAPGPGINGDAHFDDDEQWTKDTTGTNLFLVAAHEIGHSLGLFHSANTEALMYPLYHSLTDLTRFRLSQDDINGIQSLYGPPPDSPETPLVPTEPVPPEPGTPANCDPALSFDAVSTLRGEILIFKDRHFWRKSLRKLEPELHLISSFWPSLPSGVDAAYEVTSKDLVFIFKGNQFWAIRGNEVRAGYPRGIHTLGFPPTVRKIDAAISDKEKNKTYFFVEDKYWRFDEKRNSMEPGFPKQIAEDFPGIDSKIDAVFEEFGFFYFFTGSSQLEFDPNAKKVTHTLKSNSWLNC

Neutrophil collagenase [6] = molecular target: T3, Neutrophil collagenase (Homo sapiens, UniProt P22894); experiment: Inhibition of human recombinant MMP-8 catalytic domain (99 to 269 residues) expressed in Escherichia coli using fluorogenic Mca-KPLGL-Dpa-AR-NH2 as substrate by fluorescence spectrophotometric analysis
T3 sequence (P22894 whole entry, the tested form may be a part): as the sequence (P22894 whole entry, the tested form may be a part) above
Procedure, shortened: (§3)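 Ki was determined only for compounds giving more than 50% inhibition in the 10 μM enzyme–substrate screen.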

[7] = molecular target: Matrix metalloproteinase-14 (Homo sapiens) (UniProt P50281); experiment: Inhibition of human recombinant MMP-14 catalytic domain (89 to 265 residues) expressed in Escherichia coli using fluorogenic MOCAc-Pro-Leu-Gly-Leu-A2pr(Dnp)-Ala-Arg-NH2 as substrate at 10 uM by fluorescence spectrophotometric analysis; procedure, shortened: as §1
[8] = molecular target: T4, Interstitial collagenase (Homo sapiens) (UniProt P03956); experiment: Inhibition of human recombinant MMP-1 catalytic domain (100 to 268 residues) expressed in Escherichia coli using fluorogenic Mca-KPLGL-Dpa-AR-NH2 as substrate at 10 uM by fluorescence spectrophotometric analysis; procedure, shortened: as §1
T4 sequence (whole entry): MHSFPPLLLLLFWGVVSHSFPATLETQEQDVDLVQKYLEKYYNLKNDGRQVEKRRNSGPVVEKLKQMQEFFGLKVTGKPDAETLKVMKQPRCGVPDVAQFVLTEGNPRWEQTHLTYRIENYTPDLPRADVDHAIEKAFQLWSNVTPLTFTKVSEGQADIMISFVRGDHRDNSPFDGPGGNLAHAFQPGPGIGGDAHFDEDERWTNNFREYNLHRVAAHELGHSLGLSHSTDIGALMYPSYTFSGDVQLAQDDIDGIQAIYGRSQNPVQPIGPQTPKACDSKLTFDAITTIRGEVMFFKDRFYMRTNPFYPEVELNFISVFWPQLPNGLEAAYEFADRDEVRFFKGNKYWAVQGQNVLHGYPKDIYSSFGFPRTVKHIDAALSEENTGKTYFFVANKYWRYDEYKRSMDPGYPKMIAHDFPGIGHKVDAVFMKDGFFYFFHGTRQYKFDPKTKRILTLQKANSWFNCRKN

[9] = molecular target: Matrix metalloproteinase-14 (Homo sapiens) (UniProt P50281); experiment: Inhibition of human recombinant MMP-14 catalytic domain ([…]) using fluorogenic MOCAc-Pro-Leu-Gly-Leu-A2pr(Dnp)-Ala-Arg-NH2 as substrate at 10 uM by fluorescence spectrophotometric analysis relative to control; procedure, shortened: as §1
[10] = molecular target: 72 kDa type IV collagenase (Homo sapiens) (UniProt P08253); experiment: Inhibition of human recombinant full length active MMP-2 expressed in mouse cells using fluorogenic MOCAc-Pro-Leu-Gly-Leu-A2pr(Dnp)-Ala-Arg-NH2 as substrate at 10 uM by fluorescence spectrophotometric analysis; format: biochemical; procedure, shortened: as §1
72 kDa type IV collagenase (Homo sapiens), sequence (P08253 110-660 limits assumed): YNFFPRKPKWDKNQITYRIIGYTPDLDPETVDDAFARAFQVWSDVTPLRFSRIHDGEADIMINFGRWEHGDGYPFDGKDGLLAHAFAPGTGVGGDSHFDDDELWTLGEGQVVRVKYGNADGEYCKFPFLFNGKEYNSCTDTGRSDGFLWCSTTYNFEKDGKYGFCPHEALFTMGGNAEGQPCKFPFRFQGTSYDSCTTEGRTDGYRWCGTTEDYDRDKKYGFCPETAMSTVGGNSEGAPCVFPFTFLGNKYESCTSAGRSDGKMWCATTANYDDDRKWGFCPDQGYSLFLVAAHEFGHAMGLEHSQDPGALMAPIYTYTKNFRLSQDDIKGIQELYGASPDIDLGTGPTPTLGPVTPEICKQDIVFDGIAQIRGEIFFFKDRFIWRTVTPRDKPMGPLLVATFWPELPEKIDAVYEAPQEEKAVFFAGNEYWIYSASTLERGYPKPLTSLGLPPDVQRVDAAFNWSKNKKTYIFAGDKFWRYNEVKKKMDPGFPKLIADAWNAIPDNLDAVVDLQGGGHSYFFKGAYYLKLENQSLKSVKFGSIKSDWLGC

Collagenase 3 [11] = molecular target: T2, Collagenase 3; experiment: Inhibition of human recombinant MMP-13 catalytic domain (104 to 274 residues) expressed in Escherichia coli using fluorogenic Mca-KPLGL-Dpa-AR-NH2 as substrate by fluorescence spectrophotometric analysis; procedure, shortened: as §3
Neutrophil collagenase [12] = molecular target: T3, Neutrophil collagenase; experiment: as §2; settings: 10 µM
[13] = molecular target: Matrix metalloproteinase-14 (Homo sapiens) (UniProt P50281); experiment: Inhibition of human recombinant MMP-14 catalytic domain ([…]) using fluorogenic MOCAc-Pro-Leu-Gly-Leu-A2pr(Dnp)-Ala-Arg-NH2 as substrate at 50 uM by fluorescence spectrophotometric analysis relative to control
[14] = AUC (0 to infinity) in CD-1 mouse at 10 mg/kg, po by UPLC analysis; format: ADME, organism-based; set-up: dose 10 mg/kg, time infinity, route oral; settings: in vivo
[15] = AUC (0 to infinity) in CD-1 mouse at 1 mg/kg, iv administered as single dose by UPLC analysis; format: ADME, organism-based; set-up: dose 1 mg/kg, time infinity, route intravenous; settings: in vivo
Procedure, shortened: (§4)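 Mouse pharmacokinetics after a single 1 mg/kg intravenous dose. Three mice were sampled per time point and plasma concentration–time curves were built. Plasma levels were read at 2 min and at 24 h. AUC0-∞, clearance (also expressed as a percentage of hepatic blood flow), volume of distribution and elimination half-life were derived from the curves.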

[16] = Plasma concentration in CD-1 mouse at 1 mg/kg, iv administered as single dose after 24 hrs by UPLC analysis; format: ADME, organism-based; procedure, shortened: as §4
[17] = Elimination half life in CD-1 mouse at 10 mg/kg, po by UPLC analysis; format: ADME, organism-based; settings: in vivo, read-out: beta t1/2 (converted)
Procedure, shortened: (§5)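 Mouse pharmacokinetics after a single 10 mg/kg oral dose. Three mice were sampled per time point, out to 48 h, and plasma concentration–time curves were built. Cmax and its time, elimination half-life and AUC0-∞ were derived. Absolute oral bioavailability came from the oral AUC relative to the intravenous (1 mg/kg) AUC, after dose adjustment.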

[18] = Clearance in CD-1 mouse at 1 mg/kg, iv administered as single dose by UPLC analysis; format: ADME, organism-based; settings: in vivo; procedure, shortened: as §4
[19] = Elimination half life in CD-1 mouse at 1 mg/kg, iv administered as single dose by UPLC analysis; format: ADME, organism-based; settings: in vivo, read-out: beta t1/2 (converted); procedure, shortened: as §4
Mus musculus [20] = experiment: Clearance in CD-1 mouse at 1 mg/kg, iv administered as single dose by UPLC analysis relative to hepatic blood flow; format: ADME, organism-based; settings: in vivo; procedure, shortened: as §4
[21] = Plasma concentration in CD-1 mouse at 10 mg/kg, po after 48 hrs by UPLC analysis; settings: in vivo
[22] = Cmax in CD-1 mouse at 10 mg/kg, po after 6 hrs by UPLC analysis; format: ADME, organism-based; set-up: dose 10 mg/kg, route oral; settings: in vivo; procedure, shortened: as §5
[23] = Oral bioavailability in CD-1 mouse at 10 mg/kg by UPLC analysis; format: ADME, organism-based; settings: in vivo; procedure, shortened: as §5
Mus musculus [24] = experiment: Time at which plasma concentration stays above human recombinant MMP-13 Ki level in CD-1 mouse at 1 mg/kg, iv administered as single dose by UPLC analysis
[25] = Volume of distribution in CD-1 mouse at 1 mg/kg, iv administered as single dose by UPLC analysis; format: ADME, organism-based; settings: in vivo; procedure, shortened: as §4
[26] = Plasma concentration in CD-1 mouse at 1 mg/kg, iv administered as single dose after 2 mins by UPLC analysis; format: ADME, organism-based; procedure, shortened: as §4

SMILES	inhibition [1]	inhibition [2]	inhibition at 10 µM [3]	inhibition (Collagenase 3 [4])	inhibition [5]	Ki (Neutrophil collagenase [6])	inhibition [7]	inhibition [8]	inhibition [9]	inhibition [10]	Ki (Collagenase 3 [11])	inhibition (INH) (Neutrophil collagenase [12])	further results
O=C1COc2ccc(CNC(=O)c3nc4scc(C5CCCCC5)c4c(=O)[nH]3)cc2N1	inactive	inactive	> 50%	> 50%	inactive	19 nM	inactive	inactive	14%	inactive	0.47 nM		
O=C1COc2ccc(CNC(=O)c3cc(-c4ccsc4)n[nH]3)cc2N1				Active								Not Active	
O=C1COc2ccc(CNC(=O)c3nc4sc(C5CCCCC5)cc4c(=O)[nH]3)cc2N1	inactive	inactive	> 50%	> 50%	inactive	3.3 nM	inactive	inactive		inactive	24.5 nM		inhibition [13]: 57%
O=C1COc2ccc(CNC(=O)c3cc(-c4cccc5ccccc45)n[nH]3)cc2N1				Active								Not Active	
O=C1COc2ccc(CNC(=O)c3nc4scc(-c5ccc(C(F)(F)F)cc5)c4c(=O)[nH]3)cc2N1	inactive	inactive	> 50%	> 50%	inactive	8500 nM	inactive	inactive	1%	inactive	36 nM		AUC(0-inf) [14]: 6.92 µM·h; AUC(0-inf) [15]: 14.8 µM·h; concentration at 24 h [16]: 62 nM; half-life [17]: 17.5 h; clearance [18]: 2.2 mL/min/kg; half-life [19]: 5.3 h; CL (Mus musculus [20]): 3%; Plasma concentration at 48 h [21]: 42 nM; Cmax [22]: 400 nM; bioavailability [23]: 4.7%; Time (Mus musculus [24]): 24 h; Vd [25]: 1 L/kg; concentration at 2 min [26]: 4400 nM
O=C1COc2ccc(CNC(=O)c3cc(-c4ccccc4)n[nH]3)cc2N1				Active								Not Active	
O=C1COc2ccc(CNC(=O)c3nc4scc(CCc5ccccc5)c4c(=O)[nH]3)cc2N1	inactive	inactive	> 50%	> 50%	inactive	6500 nM	inactive	inactive	4%	inactive	190 nM		
O=C1COc2ccc(CNC(=O)c3nc4sc5c(c4c(=O)[nH]3)CCCCCC5)cc2N1	inactive	inactive	> 50%	> 50%	inactive	0.71 nM	inactive	inactive	14%	inactive	0.59 nM		
